Test results reported in article PMC3190289 (Clinical and Experimental Gastroenterology, 2011).
Where two headings read alike, the source gives them in different places.

Tests used:
[1] = Safety analysis: treatment-emergent adverse events after single doses; format: in vivo, human; details: healthy subjects; for Incidence of treatment-emergent adverse events: single-dose administration
In short: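 Open-label two-period crossover in 44 subjects aged 20–54. Each period gave one oral dose after an overnight fast of at least 8 h, with a 60-min postdose fast; washout at least 7 days. All dosed subjects were analysed. A treatment-emergent AE started or worsened after first dose and within 30 days of last dose. Terms were coded to MedDRA 13.1 system organ class and preferred term; the investigator judged relatedness. Results were summarised descriptively per regimen.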

intragastric pH = details: cited from earlier work
[2] = Plasma pharmacokinetics after single oral doses in healthy subjects; format: in vivo, human; details: for Subjects with detectable plasma concentrations: single oral dose; for AUC values in CYP2C19 poor metabolizers relative to overall means: two CYP2C19 poor metabolizer subjects
[3] = cited from earlier work
[4] = postdose, single dose 60 mg, healthy subjects

| Subjects with detectable plasma concentrations ([2]; 12 hours postdose) | Subjects with detectable plasma concentrations ([2]; 16 hours postdose) | Subjects with detectable plasma concentrations ([2]; 24 hours postdose) | Time of first peak of mean plasma concentration-time curve [2, 4] | Time of second peak of mean plasma concentration-time curve [2, 4] | AUC values in CYP2C19 poor metabolizers relative to overall means [2] | SMILES | Adverse events considered related to the study drug by the investigator ([1]; single dose) | Incidence of flatulence ([1]; single dose) | Incidence of headache ([1]; single dose) | Incidence of joint injury ([1]; single dose) | Incidence of treatment-emergent adverse events [1] | Percentage of time with intragastric pH > 4 (intragastric pH; 0–24 hours after the same dose (60 mg)) | Time of first peak of plasma concentration-time profile ([3]; after administration) | Half-life [3] | Time of second peak of plasma concentration-time profile ([3]; postdose) | Adverse events reported by two or more subjects ([1]; single dose) | Percentage of time with intragastric pH > 4 (intragastric pH; 0–24 hours after the same dose (40 mg), ref 10) | Percentage of time with intragastric pH > 4 (intragastric pH; 0–24 hours after the same dose (40 mg), ref 12) | Increase in bioavailability at steady state ([3]; after five days of once-daily dosing) | Time of maximum plasma concentrations ([3]; postdose) |
| --- | --- | --- | --- | --- | --- | --- | --- | --- | --- | --- | --- | --- | --- | --- | --- | --- | --- | --- | --- | --- |
| 100% | 88% | 63% | approximately 2 hours | ~5 h | substantially higher | Cc1c(OCC(F)(F)F)ccnc1C[S@@+]([O-])c1nc2ccccc2[nH]1 [dexlansoprazole] | only one adverse event (nausea) | 5% | 9% | 5% | 21% | approximately 60% | 1 to 2 h | 1 to 2 h | 4 to 5 h |  |  |  |  |  |
| 80% | 39% | 9% |  |  | substantially higher | COc1ccc2nc([S@@+]([O-])Cc3ncc(C)c(OC)c3C)[nH]c2c1 [esomeprazole] |  |  |  |  | 14% |  |  |  |  | No adverse event | 54% | 52% | ~2.5 fold | approximately 1.6 hours |
